Data taken from ChEMBL document CHEMBL1153046, “Synthesis and antitumor activity of substituted triazolo[4,3-a]pyrimidin-6-sulfonamide with an incorporated thiazolidinone moiety” (2009).

Experiments:
Assay type in all cases: functional
HCC 2998 = assay: Growth inhibition of human HCC2998 cells after 48 hrs by sulforhodamine B assay; settings: HCC 2998, 48 h
Summary of the method: (§1)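 NCI 60-cell-line panel. Cells are grown in RPMI1640 with 5% fetal calf serum and 2 mM L-glutamine, seeded at a density set by growth characteristics, and preincubated 24 h. Compound is tested at a minimum of five concentrations at 10-fold dilution, with 48 h continuous exposure. Viability is read by sulforhodamine B protein assay. GI50, TGI and LC50 come from dose-response curves.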

HOP-92 = assay: Growth inhibition of human HOP92 cells after 48 hrs by sulforhodamine B assay; settings: HOP-92, 48 h; summary of the method: as §1
HCT-15 = assay: Growth inhibition of human HCT15 cells after 48 hrs by sulforhodamine B assay; settings: HCT-15, 48 h; summary of the method: as §1
SF-268 = assay: Growth inhibition of human SF268 cells after 48 hrs by sulforhodamine B assay; settings: SF-268, 48 h; summary of the method: as §1
NCI-H322M = assay: Growth inhibition of human NCI-H322M cells after 48 hrs by sulforhodamine B assay; summary of the method: as §1
LOX IMVI = assay: Growth inhibition of human LOXIMVI cells after 48 hrs by sulforhodamine B assay; summary of the method: as §1
786-0 = assay: Growth inhibition of human 786-0 cells after 48 hrs by sulforhodamine B assay; settings: 786-0, 48 h; summary of the method: as §1
SK-MEL-28 = assay: Growth inhibition of human SK-MEL-28 cells after 48 hrs by sulforhodamine B assay; settings: SK-MEL-28, 48 h; summary of the method: as §1
NCI-H460 = assay: Growth inhibition of human NCI-H460 cells after 48 hrs by sulforhodamine B assay; settings: NCI-H460, 48 h; summary of the method: as §1
SK-MEL-2 = assay: Growth inhibition of human SK-MEL-2 cells after 48 hrs by sulforhodamine B assay; settings: SK-MEL-2, 48 h; summary of the method: as §1
HT-29 = assay: Growth inhibition of human HT-29 cells after 48 hrs by sulforhodamine B assay; settings: HT-29, 48 h; summary of the method: as §1
UACC-62 = assay: Growth inhibition of human UACC62 cells after 48 hrs by sulforhodamine B assay; settings: UACC-62, 48 h
Summary of the method: (§2)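 NCI 60-cell-line panel (nine cancer types), with cells grown in RPMI1640 plus 5% fetal calf serum and 2 mM L-glutamine. Cells are seeded at a density that depends on the line and preincubated 24 h. Compounds are then applied at a minimum of five 10-fold dilutions over a 5-log range with 48 h continuous exposure. Viability is read by SRB protein assay, and GI50 is derived from dose-response curves in units of 10^-5 M.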

OVCAR-8 = assay: Growth inhibition of human OVCAR8 cells after 48 hrs by sulforhodamine B assay; settings: OVCAR-8, 48 h; summary of the method: as §1
MOLT-4 = assay: Growth inhibition of human MOLT4 cells after 48 hrs by sulforhodamine B assay; settings: MOLT-4, 48 h; summary of the method: as §1
SK-MEL-5 = assay: Growth inhibition of human SK-MEL-5 cells after 48 hrs by sulforhodamine B assay; settings: SK-MEL-5, 48 h; summary of the method: as §1
NCI-H23 = assay: Growth inhibition of human NCI-H23 cells after 48 hrs by sulforhodamine B assay; settings: NCI-H23, 48 h; summary of the method: as §1
SK-OV-3 = assay: Growth inhibition of human SKOV3 cells after 48 hrs by sulforhodamine B assay; settings: SK-OV-3, 48 h; summary of the method: as §1
MDA-MB-231 = assay: Growth inhibition of human MDA-MB-231 cells after 48 hrs by sulforhodamine B assay; settings: MDA-MB-231, 48 h; summary of the method: as §1
HOP-62 = assay: Growth inhibition of human HOP62 cells after 48 hrs by sulforhodamine B assay; settings: HOP-62, 48 h; summary of the method: as §1
OVCAR-4 = assay: Growth inhibition of human OVCAR4 cells after 48 hrs by sulforhodamine B assay; settings: OVCAR-4, 48 h; summary of the method: as §1
MCF7 = assay: Antiproliferative activity against human MCF7 cells assessed as cell growth at 100 uM after 48 hrs by alamar blue assay; settings: MCF7, 48 h, read-out: Activity
Summary of the method: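 NCI three-cell-line primary screen. Cells are seeded and preincubated in microtiter plates. Compound is added at a single 10^-4 M concentration and cultures are incubated 48 h. The end-point is read with alamar blue. Results are given as percent growth relative to untreated control cells.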

OVCAR-3 = assay: Growth inhibition of human OVCAR-3 cells after 48 hrs by sulforhodamine B assay; settings: OVCAR-3, 48 h; summary of the method: as §1
A549 = assay: Growth inhibition of human A549 cells after 48 hrs by sulforhodamine B assay; settings: A549, 48 h; summary of the method: as §1
SNB-75 = assay: Growth inhibition of human SNB75 cells after 48 hrs by sulforhodamine B assay; settings: SNB-75, 48 h; summary of the method: as §2
SF-539 = assay: Growth inhibition of human SF539 cells after 48 hrs by sulforhodamine B assay; settings: SF-539, 48 h; summary of the method: as §1
NCI-H226 = assay: Growth inhibition of human NCI-H226 cells after 48 hrs by sulforhodamine B assay; settings: NCI-H226, 48 h; summary of the method: as §1
[1] = Growth inhibition of human […] cells after 48 hrs by sulforhodamine B assay; summary of the method: as §1
HL-60(TB) = assay: Growth inhibition of human HL-60(TB) cells after 48 hrs by sulforhodamine B assay; settings: HL-60, 48 h
Summary of the method: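 NCI 60-cell-line panel. Cells were grown in RPMI1640 with 5% fetal calf serum and 2 mM L-glutamine, seeded at a density suited to each line, and preincubated 24 h. Compounds were tested at a minimum of five concentrations at 10-fold dilutions over a 5-log range, with 48 h continuous exposure. Growth was read by sulforhodamine B protein staining, and GI50 was taken from dose-response curves.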

[2] = read-out: LC50 (the source's name)

For `COc1ccc(/C=N/c2nc3[nH]nc(C)n3c(=O)c2S(=O)(=O)NN2C(=O)C(CN3CCN(C)CC3)SC2c2cccs2)cc1` (stereo not given), which GI50 (HCC 2998) is on record?
Its GI50 is 1.34 µM.

What about the LC50 (HCC 2998) of the same compound?
Its LC50 is over 100 µM.

And the TGI (HCC 2998)?
The TGI was 16.8 µM.

And the GI50 (HOP-92)?
The GI50 was 9.41 µM.

What about the LC50 (HOP-92) of the same compound?
Its LC50 is over 100 µM.

And the TGI (HOP-92)?
Its TGI is over 100 µM.

What about the GI50 (HCT-15) of the same compound?
Its GI50 is 0.65 µM.

What about the TGI (HCT-15) of the same compound?
Its TGI is over 100 µM.

And the GI50 (SF-268)?
Its GI50 is over 100 µM.

What about the TGI (SF-268) of the same compound?
The TGI was over 100 µM.

And the CC50 (SF-268; [2])?
The CC50 was over 100 µM.

And the GI50 (NCI-H322M)?
The GI50 was 8.18 µM.

And the TGI (NCI-H322M)?
The TGI was over 100 µM.

What about the GI50 (LOX IMVI) of the same compound?
Its GI50 is 2.16 µM.

What about the TGI (LOX IMVI) of the same compound?
Its TGI is over 100 µM.

And the GI50 (786-0)?
The GI50 was 3.93 µM.

What about the TGI (786-0) of the same compound?
Its TGI is over 100 µM.

What about the CC50 (786-0; [2]) of the same compound?
Its CC50 is over 100 µM.

What about the GI50 (SK-MEL-28) of the same compound?
Its GI50 is 16.4 µM.

What about the TGI (SK-MEL-28) of the same compound?
Its TGI is over 100 µM.

What about the GI50 (NCI-H460) of the same compound?
The GI50 was 8.2 µM.

And the TGI (NCI-H460)?
Its TGI is over 100 µM.

And the GI50 (SK-MEL-2)?
Its GI50 is 5.55 µM.

And the LC50 (concentration killing 50% of cells) (SK-MEL-2)?
Its LC50 (concentration killing 50% of cells) is over 100 µM.

And the TGI (SK-MEL-2)?
The TGI was over 100 µM.

And the GI50 (HT-29)?
The GI50 was 1.96 µM.

And the GI50 (UACC-62)?
The GI50 was 1.47 µM.

And the TGI (UACC-62)?
The TGI was over 100 µM.

What about the CC50 (UACC-62; [2]) of the same compound?
Its CC50 is over 100 µM.

What about the GI50 (OVCAR-8) of the same compound?
The GI50 was 3.53 µM.

And the TGI (OVCAR-8)?
Its TGI is 40.5 µM.

What about the GI50 (MOLT-4) of the same compound?
The GI50 was 2.88 µM.

What about the TGI (MOLT-4) of the same compound?
Its TGI is 18.3 µM.

What about the CC50 (MOLT-4; [2]) of the same compound?
Its CC50 is over 100 µM.

And the GI50 (SK-MEL-5)?
Its GI50 is 0.72 µM.

And the TGI (SK-MEL-5)?
The TGI was 7.11 µM.

And the CC50 (SK-MEL-5; [2])?
Its CC50 is over 100 µM.

And the GI50 (NCI-H23)?
The GI50 was 1.16 µM.

And the TGI (NCI-H23)?
The TGI was 9.11 µM.

And the GI50 (SK-OV-3)?
Its GI50 is 5.12 µM.

What about the TGI (SK-OV-3) of the same compound?
Its TGI is over 100 µM.

What about the GI50 (MDA-MB-231) of the same compound?
Its GI50 is 3.25 µM.

And the LC50 (50% lethal concentration) (MDA-MB-231)?
Its LC50 (50% lethal concentration) is over 100 µM.

And the TGI (MDA-MB-231)?
Its TGI is 42.2 µM.

What about the GI50 (HOP-62) of the same compound?
The GI50 was 1.7 µM.

What about the LC50 (HOP-62) of the same compound?
Its LC50 is over 100 µM.

And the TGI (HOP-62)?
The TGI was over 100 µM.

And the GI50 (OVCAR-4)?
The GI50 was over 100 µM.

What about the LC50 (OVCAR-4) of the same compound?
Its LC50 is over 100 µM.

And the TGI (OVCAR-4)?
The TGI was over 100 µM.

What about the growth at 100 µM (MCF7) of the same compound?
Its growth at 100 µM is 46%.

And the GI50 (OVCAR-3)?
Its GI50 is 0.88 µM.

What about the LC50 (concentration killing 50% of cells) (OVCAR-3) of the same compound?
The LC50 (concentration killing 50% of cells) was over 100 µM.

And the TGI (OVCAR-3)?
Its TGI is over 100 µM.

What about the GI50 (A549) of the same compound?
Its GI50 is 3.65 µM.

And the TGI (A549)?
Its TGI is over 100 µM.

And the GI50 (SNB-75)?
The GI50 was 2.01 µM.

And the TGI (SNB-75)?
Its TGI is over 100 µM.

What about the GI50 (SF-539) of the same compound?
The GI50 was 1.77 µM.

What about the LC50 (SF-539) of the same compound?
The LC50 was over 100 µM.

And the TGI (SF-539)?
Its TGI is 5.58 µM.

What about the GI50 (NCI-H226) of the same compound?
The GI50 was 11.8 µM.

What about the LC50 (concentration killing 50% of cells) (NCI-H226) of the same compound?
The LC50 (concentration killing 50% of cells) was over 100 µM.

What about the TGI (NCI-H226) of the same compound?
The TGI was over 100 µM.

And the GI50 [1]?
The GI50 was 2.56 µM.

And the TGI [1]?
Its TGI is 8.21 µM.

What about the CC50 [1, 2] of the same compound?
Its CC50 is over 100 µM.

What about the GI50 (HL-60(TB)) of the same compound?
The GI50 was 3.41 µM.

What about the LC50 (HL-60(TB)) of the same compound?
Its LC50 is 31.3 µM.

What about the TGI (HL-60(TB)) of the same compound?
The TGI was 7.04 µM.
